From ChEMBL document CHEMBL1143997, “Further structural optimization of cis-(6-benzhydryl-piperidin-3-yl)-benzylamine and 1,4-diazabicyclo[3.3.1]nonane derivatives by introducing an exocyclic hydroxyl group: interaction with dopamine, serotonin, and norepinephrine transporters” (Bioorg Med Chem, 2008)

Experiments:
[1] = target: T1, Sodium-dependent dopamine transporter (Rattus norvegicus, UniProt P23977); assay: Displacement of [3H]WIN-from DAT in rat striatum
How it was run: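 Compounds dissolved in DMSO, diluted in 10% DMSO, final 0.5% DMSO. At least five concentrations in triplicate spaced around IC50. IC50 from nonlinear curve fitting, converted to Ki by Cheng-Prusoff. Mean ± SEM of 3–8 independent experiments.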

[2] = target: T1, Sodium-dependent dopamine transporter; assay: Inhibition of [3H]dopamine uptake in DAT in rat striatum; type: tissue-based
How it was run: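 Rat striatal tissue; [3H]DA accumulation measured. Nonspecific uptake defined with 100 uM cocaine. Compounds dissolved in DMSO, final 0.5% DMSO. At least five triplicate concentrations spaced around IC50. Nonlinear curve fit, with Ki from Cheng-Prusoff. Mean ± SEM of 3–8 independent experiments done in triplicate.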

[3] = target: Sodium-dependent serotonin transporter (Rattus norvegicus, UniProt P31652); assay: Inhibition of [3H]5HT uptake in SERT in rat cerebral cortex; type: tissue-based
Sodium-dependent serotonin transporter, sequence (P31652 whole entry): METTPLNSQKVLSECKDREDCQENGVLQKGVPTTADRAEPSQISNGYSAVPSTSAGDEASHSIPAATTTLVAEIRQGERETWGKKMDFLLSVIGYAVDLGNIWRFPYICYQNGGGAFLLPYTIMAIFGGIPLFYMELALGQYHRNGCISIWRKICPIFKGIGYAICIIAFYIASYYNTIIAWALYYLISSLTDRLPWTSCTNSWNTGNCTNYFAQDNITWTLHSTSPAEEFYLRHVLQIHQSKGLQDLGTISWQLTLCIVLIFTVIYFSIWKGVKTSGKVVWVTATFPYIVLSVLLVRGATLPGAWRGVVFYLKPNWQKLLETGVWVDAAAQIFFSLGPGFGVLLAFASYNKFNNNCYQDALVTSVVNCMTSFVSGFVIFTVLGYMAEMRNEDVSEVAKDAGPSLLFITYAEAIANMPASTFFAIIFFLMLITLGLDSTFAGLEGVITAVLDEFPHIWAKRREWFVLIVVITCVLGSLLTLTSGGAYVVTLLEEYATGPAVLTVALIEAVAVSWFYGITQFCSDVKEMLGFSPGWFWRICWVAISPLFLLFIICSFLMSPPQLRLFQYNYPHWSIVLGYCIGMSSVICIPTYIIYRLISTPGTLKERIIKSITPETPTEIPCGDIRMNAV
How it was run: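 Rat cerebral cortex; [3H]5-HT accumulation measured. Nonspecific uptake defined with 10 uM citalopram. Compounds dissolved in DMSO, final 0.5% DMSO. At least five triplicate concentrations spaced around IC50. Nonlinear fit, with Ki by Cheng-Prusoff. Mean ± SEM of 3–8 independent experiments in triplicate.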

[4] = target: Norepinephrine transporter (Rattus norvegicus, UniProt Q9WTR4); assay: Inhibition of [3H]NE uptake in NET in rat cerebral cortex; type: tissue-based
Norepinephrine transporter, sequence (Q9WTR4 whole entry): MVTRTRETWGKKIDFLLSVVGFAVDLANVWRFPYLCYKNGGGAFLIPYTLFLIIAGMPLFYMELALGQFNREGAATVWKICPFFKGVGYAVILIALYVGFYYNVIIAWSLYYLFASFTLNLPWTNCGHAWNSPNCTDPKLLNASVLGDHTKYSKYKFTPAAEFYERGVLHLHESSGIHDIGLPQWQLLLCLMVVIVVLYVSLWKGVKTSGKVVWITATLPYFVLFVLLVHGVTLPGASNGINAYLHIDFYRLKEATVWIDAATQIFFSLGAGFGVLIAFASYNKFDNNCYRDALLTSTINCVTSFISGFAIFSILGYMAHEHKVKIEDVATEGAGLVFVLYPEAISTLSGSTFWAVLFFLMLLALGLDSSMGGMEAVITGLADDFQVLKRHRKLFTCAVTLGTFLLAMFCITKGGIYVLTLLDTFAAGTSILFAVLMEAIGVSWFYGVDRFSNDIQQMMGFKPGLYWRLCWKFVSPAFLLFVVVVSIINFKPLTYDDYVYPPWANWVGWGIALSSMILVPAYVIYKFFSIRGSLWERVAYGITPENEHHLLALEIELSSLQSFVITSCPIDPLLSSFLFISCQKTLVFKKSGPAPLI

Rattus norvegicus [5] = organism: Rattus norvegicus; assay: Ratio of Ki for SERT to Ki for DAT in rat brain; type: tissue-based
Rattus norvegicus [6] = organism: Rattus norvegicus; assay: Ratio of Ki for NET to Ki for DAT in rat brain; type: tissue-based
[7] = target: Sodium-dependent dopamine transporter (Rattus norvegicus) (UniProt P23977); assay: Ratio of [3H]DA uptake to [3H]WIN-binding to DAT in rat brain; type: tissue-based
Sodium-dependent dopamine transporter (Rattus norvegicus), sequence (P23977 whole entry): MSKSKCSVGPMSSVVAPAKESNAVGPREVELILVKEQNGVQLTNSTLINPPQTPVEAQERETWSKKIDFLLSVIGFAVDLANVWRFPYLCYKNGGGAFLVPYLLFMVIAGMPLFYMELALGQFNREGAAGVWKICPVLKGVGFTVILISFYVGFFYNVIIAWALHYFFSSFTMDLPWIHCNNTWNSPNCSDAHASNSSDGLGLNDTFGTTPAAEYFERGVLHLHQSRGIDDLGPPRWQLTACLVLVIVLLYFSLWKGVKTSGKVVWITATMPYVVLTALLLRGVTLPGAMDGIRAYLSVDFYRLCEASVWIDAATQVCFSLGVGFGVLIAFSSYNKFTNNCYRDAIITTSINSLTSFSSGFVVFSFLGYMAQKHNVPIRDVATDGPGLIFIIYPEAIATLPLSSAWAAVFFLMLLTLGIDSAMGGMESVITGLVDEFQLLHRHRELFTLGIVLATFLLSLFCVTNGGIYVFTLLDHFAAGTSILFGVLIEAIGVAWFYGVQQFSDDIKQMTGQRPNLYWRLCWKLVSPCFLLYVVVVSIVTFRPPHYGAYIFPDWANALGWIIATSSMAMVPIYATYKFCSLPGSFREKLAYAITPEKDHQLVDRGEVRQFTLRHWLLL

T1 sequence (P23977 whole entry): as above

## O[C@H](CN1CCN2C[C@@H]1CC[C@H]2C(c1ccccc1)c1ccccc1)c1ccc(F)cc1
[1]
  Ki: 649 nM
[2]
  Ki: 160 nM
[3]
  Ki: 7340 nM
[4]
  Ki: 728 nM
Rattus norvegicus [5]
  Ratio Ki: 45.9
Rattus norvegicus [6]
  Ratio Ki: 4.5
[7]
  Ratio Ki: 0.24

## COc1ccc(CN2CCN3C[C@@H]2CC[C@H]3C(c2ccccc2)c2ccccc2)cc1
[1]
  Ki: 22.5 nM
[2]
  Ki: 18.4 nM

## O[C@H](Cc1ccccc1)CN1CCN2C[C@@H]1CC[C@H]2C(c1ccccc1)c1ccccc1
[1]
  Ki: 148 nM
[2]
  Ki: 82.9 nM
[3]
  Ki: 11200 nM
[4]
  Ki: 730 nM
Rattus norvegicus [5]
  Ratio Ki: 135
Rattus norvegicus [6]
  Ratio Ki: 8.8
[7]
  Ratio Ki: 0.56

## N#Cc1ccc(CN[C@H]2CC[C@@H](C(c3ccccc3)c3ccccc3)NC2)cc1
[1]
  Ki: 11.3 nM
[2]
  Ki: 9.1 nM

## O[C@@H](CN[C@H]1CC[C@@H](C(c2ccccc2)c2ccccc2)NC1)Cc1ccccc1
[2]
  Ki: 10.6 nM
[3]
  Ki: 1390 nM
[4]
  Ki: 170 nM
[7]
  Ratio Ki: 0.78

## O[C@@H](Cc1ccccc1)CN1CCN2C[C@@H]1CC[C@H]2C(c1ccccc1)c1ccccc1
[1]
  Ki: 47 nM
[2]
  Ki: 16.8 nM
[3]
  Ki: 10300 nM
[4]
  Ki: 259 nM
Rattus norvegicus [5]
  Ratio Ki: 615
Rattus norvegicus [6]
  Ratio Ki: 15.4
[7]
  Ratio Ki: 0.35

## O[C@H](CN[C@H]1CC[C@@H](C(c2ccccc2)c2ccccc2)NC1)Cc1ccccc1
[1]
  Ki: 28.9 nM
[3]
  Ki: 2600 nM
[4]
  Ki: 231 nM
Rattus norvegicus [5]
  Ratio Ki: 103
Rattus norvegicus [6]
  Ratio Ki: 9.1
[7]
  Ratio Ki: 0.87

## O[C@@H](CN1CCN2C[C@@H]1CC[C@H]2C(c1ccccc1)c1ccccc1)c1ccc(F)cc1
[1]
  Ki: 142 nM
[2]
  Ki: 66.5 nM
[3]
  Ki: 7410 nM
[4]
  Ki: 319 nM
Rattus norvegicus [5]
  Ratio Ki: 111
Rattus norvegicus [6]
  Ratio Ki: 4.7
[7]
  Ratio Ki: 0.46

## O[C@@H](CCN1CCN2C[C@@H]1CC[C@H]2C(c1ccccc1)c1ccccc1)c1ccc(F)cc1
[1]
  Ki: 13.5 nM
[2]
  Ki: 8.63 nM
[3]
  Ki: 1480 nM
[4]
  Ki: 418 nM
Rattus norvegicus [5]
  Ratio Ki: 172
Rattus norvegicus [6]
  Ratio Ki: 48.4
[7]
  Ratio Ki: 0.63

## O[C@@H](CN[C@H]1CC[C@@H](C(c2ccccc2)c2ccccc2)NC1)c1ccc(F)cc1
[3]
  Ki: 2900 nM
[4]
  Ki: 1440 nM
Rattus norvegicus [5]
  Ratio Ki: 12.2
Rattus norvegicus [6]
  Ratio Ki: 6

## O[C@H](CCN1CCN2C[C@@H]1CC[C@H]2C(c1ccccc1)c1ccccc1)c1ccc(F)cc1
[1]
  Ki: 19.9 nM
[2]
  Ki: 41.8 nM
[3]
  Ki: 11900 nM
[4]
  Ki: 388 nM
Rattus norvegicus [5]
  Ratio Ki: 284
Rattus norvegicus [6]
  Ratio Ki: 9.2
[7]
  Ratio Ki: 2.1

## O[C@H](CN1CCN2C[C@@H]1CC[C@H]2C(c1ccccc1)c1ccccc1)c1ccccc1
[1]
  Ki: 1040 nM
[2]
  Ki: 266 nM
[3]
  Ki: 9510 nM
[4]
  Ki: 1730 nM
Rattus norvegicus [5]
  Ratio Ki: 35.7
Rattus norvegicus [6]
  Ratio Ki: 6.5
[7]
  Ratio Ki: 0.25

## O[C@@H](CN1CCN2C[C@@H]1CC[C@H]2C(c1ccccc1)c1ccccc1)c1ccccc1
[1]
  Ki: 228 nM
[2]
  Ki: 204 nM
[3]
  Ki: 12900 nM
[4]
  Ki: 954 nM
Rattus norvegicus [5]
  Ratio Ki: 63.2
Rattus norvegicus [6]
  Ratio Ki: 4.6
[7]
  Ratio Ki: 0.89
